Bioassay records from PubChem BioAssay.
This is one part of a sample in which hits are shown more often than they occur.
Myeloid diff 2 – myeloid differentiation induction; ER-HoxA9 myeloid progenitors, lysozyme-GFP differentiation, flow cytometry; AID 624256; calls only at 10 µM; 1% of 360,000 active;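 active = normalized GFP-positive differentiation at or above the plate's own cutoff, the solvent-only control mean plus 3 SD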;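 also: cells exposed to compound for four days before flow analysis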
XiGFP reactiv – activators of X-chromosome reactivation in mouse fibroblasts; XiGFP mouse fibroblasts, % GFP-positive cells imaging, 3 d; cells co-treated with 5-aza-dC sensitizer; scaled so ellipticine positive control = 100%; activation, % at 7.58 µM; 0.055% of 360,000 active;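 active = mean normalized replicate activation at least 10% and every replicate at or above 10%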;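 also: 0% = median of on-plate neutral control wells and 100% = ellipticine 6 µM median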
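System: 68-5-11 XiGFP fibroblast line | Buffer or medium: DMEM containing 5-aza-dC | Compound: Single point | Times: Compounds 3 days, fix/stain 15 min at room temperature | Benchmarks: Positive control ellipticine, 6 µM final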
ABCB6 inh 2 – inhibitors of human ABC transporter ABCB6 | Q9NP58 | K562-ABCB6 porphyrin accumulation, flow cytometry, 1 h; hits give low values | fluorescence ratio to DMSO, % at 10 µM | 0.19% of 360,000 active;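 active = fluorescence ratio to DMSO below 75%, the collection mean minus 3 SD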;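 also: signal is porphyrin accumulated inside mitochondria; 100% equals median channel fluorescence of DMSO control wells; lower ratio means ABCB6 inhibition with less porphyrin fluorescence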
ABCB6 inh CP1 – blocks the human ABCB6 transporter; shares compounds with ABCB6 inh 2; K562-ABCB6 porphyrin accumulation, flow cytometry, 1 h; hits give low values; ratio response (% of DMSO), % at 10 µM; 700 tested, under 10 active; AID 602430;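 active = repeat-averaged ratio response below 75% of DMSO, the collection mean minus 3 SD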;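 also: median porphyrin fluorescence at 575 nm with 488 nm excitation from mitochondria; lower ratio means less porphyrin signal so ABCB6 inhibition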
Numbers without * were called inactive; i = inactive; . = no result shown.

SMILES	Myeloid diff 2	XiGFP reactiv	ABCB6 inh 2	ABCB6 inh CP1
CC1(C(=O)NS(=O)(=O)c2ccccc2C(F)(F)F)CCN1C(=O)C1CCCCC1 (stereo not given)	i	0.0	62.0*	100.0
CC12CCC(C(=O)N(CCCCN3CCN(c4ccccn4)CC3)C1=O)C2(C)C (stereo not given)	i	0.1	58.0*	99.0
O=c1[nH]cnc2c1sc(=S)n2-c1ccccc1	i	.	65.0*	100.0
CC1(C(=O)NS(=O)(=O)c2ccccc2)CCN1C(=O)CCc1ccc(Cl)cc1Cl (stereo not given)	i	0.4	96.0	98.0
CO[C@H]1CN(C)C(=O)c2cc(NS(C)(=O)=O)ccc2OC[C@H](C)N(Cc2ccccn2)C[C@@H]1C	.	0.0	.	.
CC1Cn2c(nnc2-c2cccc(Cl)c2)S1 (stereo not given)	i	0.2	98.0	.
C[C@@H]1CCCCO[C@@H](CN(C)C(=O)Nc2ccc3c(c2)OCO3)[C@H](C)CN([C@H](C)CO)C(=O)c2cc(NS(=O)(=O)c3cn(C)cn3)ccc2O1	.	-0.9	.	.
COc1cc(OC)c2c(-c3ccccc3)cc(=O)oc2c1C(CCN1CCCCC1)c1ccc2c(c1)OCO2 (stereo not given)	i	-0.7	92.0	.
COc1ccc2c3c([nH]c2c1)[C@H](CO)N(C(=O)C1CC1)CC31CN(S(C)(=O)=O)C1	.	0.2	.	.
C[C@@H]1CCCCO[C@@H](CN(C)C(=O)C2CCCCC2)[C@H](C)CN([C@H](C)CO)C(=O)c2cc(N(C)C)ccc2O1	.	-0.6	.	.
CC(C)(C)OC(=O)[C@H](Cc1ccccc1)NC(=O)c1[nH]cnc1C(=O)N[C@@H](Cc1ccccc1)C(=O)OCc1ccccc1	i	0.0	99.0	.
COc1ccc(CN(C)C[C@H]2Oc3c(NC(=O)c4ccc(-c5nccs5)cc4)cccc3C(=O)N([C@@H](C)CO)C[C@H]2C)cc1	.	0.2	.	.
COc1ccc(OC)c(S(=O)(=O)NC(=O)C2(C)CCN2C(=O)Cc2ccccc2Cl)c1 (stereo not given)	i	0.1	97.0	98.0
COCCNCCCOc1ccc(C)cc1Br	i	0.0	88.0	.
CC(C)(C)c1ccc(CC(=O)N2CCC2(C)C(=O)NS(=O)(=O)c2ccccc2Cl)cc1 (stereo not given)	i	0.1	99.0	98.0
O=S(=O)(c1ccc(N2CCN(c3ccc(F)cc3)CC2)cc1)N1CCCC1	i	.	99.0	.
Cc1nn(C(C)(C)C)c(NC(=O)c2ccccc2)c1C#N	i	0.4	88.0	.
Cc1c(F)cccc1NS(=O)(=O)c1ccccc1C#N	i	.	99.0	.
COc1ccccc1Oc1nc2c(c(=O)n(Cc3ccccc3F)c(=O)n2C)n1C	i	.	74.0*	98.0
CC(C)(C(=O)N1CCC1(C)C(=O)NS(=O)(=O)c1cccc(Cl)c1)c1ccccc1 (stereo not given)	i	1.5	98.0	101.0
CC1CCCCN1S(=O)(=O)c1ccc(N(C(=O)c2cnccn2)C(C(=O)NC2CCCC2)c2cccs2)cc1 (stereo not given)	i	0.1	70.0*	101.0
CC1Cc2ccccc2N1C(=S)Nc1cccc(S(=O)(=O)N(C)C)c1 (stereo not given)	i	0.0	104.0	.
COc1ccc(S(=O)(=O)NC(=O)C2(C)CCN2C(=O)Cc2ccccc2Cl)cc1 (stereo not given)	i	-0.1	95.0	102.0
CC(C)NC(=O)N(C)C[C@@H]1Oc2c(NC(=O)c3cnccn3)cccc2C(=O)N([C@@H](C)CO)C[C@H]1C	.	-0.2	.	.
CO[C@H]1CN(C)C(=O)c2cc(NS(C)(=O)=O)ccc2OC[C@H](C)N(C(=O)CN(C)C)C[C@@H]1C	.	0.3	.	.
Cc1nc(C(F)(F)F)nc(Nc2ccc(Br)cc2)c1C#N	i	.	95.0	.
COc1ccc(Br)cc1CN(C)C(=O)c1ccncc1	i	0.0	101.0	.
CCc1c(-c2ccccc2)ncn1Cc1cccc(-c2ccccc2)c1	i	-0.1	.	.
COc1ccc(C[C@@H]2CCc3cnnn3COC[C@H](C)NC2=O)cc1	.	0.0	.	.
